According to ChEMBL document CHEMBL1129451, “Novel potent sigma 1 ligands: N-[omega-(tetralin-1-yl)alkyl]piperidine derivatives” (J Med Chem, 1996):

Key:
[1] = target: T1, 5-hydroxytryptamine receptor 1A (Rattus norvegicus, UniProt P19327); assay: Binding affinity was tested on 5-hydroxytryptamine 1A receptor using radioligand [3H]5-HT binding assay.
T1 sequence (P19327 whole entry): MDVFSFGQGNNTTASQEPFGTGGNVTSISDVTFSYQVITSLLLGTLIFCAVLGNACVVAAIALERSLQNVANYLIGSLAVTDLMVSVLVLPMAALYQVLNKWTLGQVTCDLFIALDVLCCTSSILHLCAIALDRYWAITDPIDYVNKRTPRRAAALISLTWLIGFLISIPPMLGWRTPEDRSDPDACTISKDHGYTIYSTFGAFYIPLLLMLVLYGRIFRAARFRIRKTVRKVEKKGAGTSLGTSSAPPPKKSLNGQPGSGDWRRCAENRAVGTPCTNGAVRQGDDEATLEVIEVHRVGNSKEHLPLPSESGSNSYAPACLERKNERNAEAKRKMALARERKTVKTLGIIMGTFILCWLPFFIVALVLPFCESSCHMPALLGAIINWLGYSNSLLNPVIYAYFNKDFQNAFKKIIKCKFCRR
Method in brief: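 Six to nine drug concentrations, triplicate samples, two to three independent experiments. IC50 converted to Ki by Cheng–Prusoff, with Kd and Bmax from saturation experiments.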

[2] = target: Serotonin 2 (5-HT2) receptor (Rattus norvegicus) (UniProt P30994+P08909+P14842); assay: Percentage specific displacement of radioligand [3H]ketanserin from 5-hydroxytryptamine 2 receptor; type: protein assay; set-up: concentration or dose not given beside the values
Sequence of Serotonin 2 (5-HT2) receptor (Rattus norvegicus) (P08909 whole entry, looked up): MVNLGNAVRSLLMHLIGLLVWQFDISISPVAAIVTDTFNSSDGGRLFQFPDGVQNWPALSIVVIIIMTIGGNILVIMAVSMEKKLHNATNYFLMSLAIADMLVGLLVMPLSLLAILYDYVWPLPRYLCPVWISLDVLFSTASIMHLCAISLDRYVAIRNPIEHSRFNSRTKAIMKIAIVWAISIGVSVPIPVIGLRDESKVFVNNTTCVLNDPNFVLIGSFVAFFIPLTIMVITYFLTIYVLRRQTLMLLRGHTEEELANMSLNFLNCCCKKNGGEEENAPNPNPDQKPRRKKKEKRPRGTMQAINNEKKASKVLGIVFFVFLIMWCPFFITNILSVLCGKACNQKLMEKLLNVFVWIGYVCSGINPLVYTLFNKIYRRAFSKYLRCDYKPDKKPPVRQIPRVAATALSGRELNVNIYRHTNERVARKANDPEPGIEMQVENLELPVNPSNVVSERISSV
Sequence of Serotonin 2 (5-HT2) receptor (Rattus norvegicus) (P14842 whole entry, looked up): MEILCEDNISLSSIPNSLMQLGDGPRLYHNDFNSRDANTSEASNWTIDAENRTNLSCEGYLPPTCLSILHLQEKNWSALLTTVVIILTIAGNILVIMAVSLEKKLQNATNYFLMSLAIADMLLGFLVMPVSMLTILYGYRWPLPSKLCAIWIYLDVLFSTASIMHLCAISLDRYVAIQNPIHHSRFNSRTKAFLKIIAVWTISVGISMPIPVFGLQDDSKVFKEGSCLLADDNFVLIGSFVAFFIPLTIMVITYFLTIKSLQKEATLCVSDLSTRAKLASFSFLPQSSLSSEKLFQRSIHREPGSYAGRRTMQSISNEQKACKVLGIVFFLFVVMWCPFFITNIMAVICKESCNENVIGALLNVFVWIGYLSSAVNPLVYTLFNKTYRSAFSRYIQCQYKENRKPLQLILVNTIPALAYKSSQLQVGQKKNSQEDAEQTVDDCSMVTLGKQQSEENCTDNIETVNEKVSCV
Sequence of Serotonin 2 (5-HT2) receptor (Rattus norvegicus) (P30994 whole entry, looked up): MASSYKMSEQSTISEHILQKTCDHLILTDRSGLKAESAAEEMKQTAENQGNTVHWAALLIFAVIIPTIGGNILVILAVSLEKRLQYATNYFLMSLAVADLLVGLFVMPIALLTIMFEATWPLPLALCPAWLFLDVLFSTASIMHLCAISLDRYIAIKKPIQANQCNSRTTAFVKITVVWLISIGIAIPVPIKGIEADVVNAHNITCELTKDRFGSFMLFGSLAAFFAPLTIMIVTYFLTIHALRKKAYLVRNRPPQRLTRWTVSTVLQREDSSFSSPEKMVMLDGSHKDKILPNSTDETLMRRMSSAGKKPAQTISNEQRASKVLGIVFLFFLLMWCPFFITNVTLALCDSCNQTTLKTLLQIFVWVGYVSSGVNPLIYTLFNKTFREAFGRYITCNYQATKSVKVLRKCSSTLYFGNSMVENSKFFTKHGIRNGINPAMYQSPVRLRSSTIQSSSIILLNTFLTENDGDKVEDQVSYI

[3] = target: D(2) dopamine receptor (Rattus norvegicus) (UniProt P61169); assay: (§1) Binding affinity was tested on Dopamine receptor D2 using radioligand [3H]spiroperidol; set-up: concentration or dose not given beside the values
Sequence of D(2) dopamine receptor (Rattus norvegicus) (P61169 whole entry): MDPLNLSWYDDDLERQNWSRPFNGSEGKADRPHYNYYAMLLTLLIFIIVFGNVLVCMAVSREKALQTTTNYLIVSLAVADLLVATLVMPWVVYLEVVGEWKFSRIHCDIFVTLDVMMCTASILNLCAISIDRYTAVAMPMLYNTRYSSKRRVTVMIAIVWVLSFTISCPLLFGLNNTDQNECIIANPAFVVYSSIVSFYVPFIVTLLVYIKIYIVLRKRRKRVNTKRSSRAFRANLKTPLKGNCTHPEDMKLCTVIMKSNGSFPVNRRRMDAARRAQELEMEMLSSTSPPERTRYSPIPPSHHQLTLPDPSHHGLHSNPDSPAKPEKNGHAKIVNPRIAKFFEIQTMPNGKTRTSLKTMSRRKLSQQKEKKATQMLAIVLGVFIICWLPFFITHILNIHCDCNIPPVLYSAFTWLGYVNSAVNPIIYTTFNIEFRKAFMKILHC
Method in brief: (§2)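 Rat striatal membranes labelled with [3H]spiroperidol; (+)-butaclamol defined specific binding. […] Ki by Cheng–Prusoff using Bmax and Kd from saturation experiments. Tested as hydrogen oxalate salts (some hydrochlorides); oxalate interference excluded at highest concentration.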

Glutamate NMDA receptor = assay: Binding affinity was tested on Phencyclidine binding assay.; type: protein-complex assay
Method in brief: (§3)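 [3H]phencyclidine binding to rat hippocampus membranes, with (+)-N-allylnormetazocine (SKF 10,047) defining specific binding. […] Ki via Cheng–Prusoff with Bmax and Kd taken from saturation experiments.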

[4] = target: Sigma-1 receptor (Rattus norvegicus); assay: Binding affinity was tested on Sigma-1 receptor using radioligand [3H](+)-pentazocine binding assay.
[5] = target: Serotonin 2 (5-HT2) receptor (Rattus norvegicus, UniProt P30994+P08909+P14842); assay: Percentage specific displacement of radioligand [3H]-ketanserin from 5-hydroxytryptamine 2 receptor; type: protein assay
D(2) dopamine receptor [6] = target: T2, D(2) dopamine receptor (Rattus norvegicus, UniProt P61169); assay: as §1
T2 sequence (P61169 whole entry): as above
Method in brief: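 Ki by Cheng–Prusoff using Bmax and Kd from saturation experiments. Tested as hydrogen oxalate salts (some hydrochlorides); oxalate interference excluded at highest concentration.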

[7] = target: T3, Glutamate NMDA receptor (Rattus norvegicus) (UniProt P35439+Q00959+Q00960+Q00961+Q62645+Q8VHN2+Q9R1M7); assay: Percentage specific displacement of radioligand [3H]phencyclidine from Phencyclidine receptor; type: protein-complex assay
Method in brief: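 Rat hippocampus membranes, [3H]phencyclidine radioligand; (+)-N-allylnormetazocine (SKF 10,047) defined specific binding. Percent specific displacement run in triplicate at a single stated compound concentration.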

[8] = Binding affinity of compound was tested on Phencyclidine binding assay.
D(2) dopamine receptor [9] = target: T2, D(2) dopamine receptor; assay: (§4) Binding affinity of compound towards Dopamine receptor D2 was determined in rat striatal homogenate using [3H]- spiperone as radioligand; method in brief: as §2
[10] = target: D(2) dopamine receptor (Rattus norvegicus) (UniProt P61169); assay: as §4; method in brief: as §2
[11] = target: T3, Glutamate NMDA receptor (Rattus norvegicus); assay: Binding affinity of compound was tested on Phencyclidine binding assay.; type: protein-complex assay; method in brief: as §3

| SMILES | Ki [1] [nM] | Displacement [2] [%] | Displacement [3] [%] | Ki (Glutamate NMDA receptor) [nM] | Ki [4] [nM] | also measured |
| --- | --- | --- | --- | --- | --- | --- |
| CCCN(CCC)CCCC1CCCc2ccccc21 (configuration not stated) | 400 | 51 | 0 | 48100 | 6.7 | – |
| COc1cccc2c1CCCC2CCCN1CCCCC1 (configuration not stated) | > 1430 | – | – | 3240 | – | Ki [5]: > 5520 nM; Ki (D(2) dopamine receptor [6]): > 1850 nM |
| c1ccc(CC2CCN(CCCCC3CCCc4ccccc43)CC2)cc1 (configuration not stated) | 285 | – | – | > 92600 | 30 | – |
| COc1ccc2c(c1)C(CCCN1CCCCC1)CCC2 (configuration not stated) | > 1430 | – | – | – | 63.2 | Ki [5]: > 5520 nM; Ki (D(2) dopamine receptor [6]): > 1850 nM; Displacement [7]: 88% |
| c1ccc2c(c1)CCCC2CCCCN1CCCCC1 (configuration not stated) | > 1430 | 64 | 27 | 5560 | 4.7 | – |
| CCCN(CCC)CCCCC1CCCc2ccccc21 (configuration not stated) | 200 | 66 | 31 | 9910 | 4.7 | – |
| C=CCN1CCC2c3cc(O)ccc3CC1C2C (configuration not stated) | – | – | – | – | – | Ki [8]: 370 nM |
| COc1cccc2c1CCCC2CCCN1CCCC(C)(C)C1 (configuration not stated) | 898 | – | – | 34.2 | – | Ki (D(2) dopamine receptor [6]): > 10000 nM |
| CCCN(CCC)CCCCC1=CCCc2ccccc21 | 357 | 60 | 40 | 2600 | 3.9 | – |
| CC1(C)CCCN(CCCCC2CCCc3ccccc32)C1 (configuration not stated) | > 1430 | – | – | > 92600 | 0.8 | Ki (D(2) dopamine receptor [6]): > 10000 nM |
| COc1cccc2c1CCCC2CCCN1CCC(Cc2ccccc2)CC1 (configuration not stated) | < 0.14 | – | – | > 92600 | – | Ki (D(2) dopamine receptor [9]): 1300 nM |
| c1ccc2c(c1)CCN(CCCCC1CCCc3ccccc31)C2 (configuration not stated) | – | – | – | > 92600 | 3.7 | – |
| CC1(C)CCCN(CCCC2CCCc3cscc32)C1 (configuration not stated) | > 1430 | – | – | 9.4 | – | – |
| c1ccc2c(c1)CCCC2CCCN1CCCCC1 (configuration not stated) | > 1430 | 21 | – | – | – | Displacement [10]: 0%; Displacement [7]: 95% |
| C1=C(CCCCN2CCCCC2)c2ccccc2CC1 | > 1430 | 12 | 0 | – | 3.9 | Displacement [11]: 92% |
| c1cc2c(s1)CCCC2CCCN1CCCCC1 (configuration not stated) | – | – | – | > 92600 | – | – |
